# Screening results (PubChem)
# Compounds with a hit are over-represented: about 3.7% of the library has one in this group of screens.
# aDG glyco act = alpha-DG glycosylation activation | Pro5-aDG cells, alpha-DG glycosylation AlphaScreen (IIH6); 0% Pro5, 100% B10-LARGE cell signal | activation, % at 10 µM | 360,000 tested, 0.22% active | AID 624168;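 active = activation of at least 8% versus controls, or a plate z-score of at least 8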;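 note: Pro5 are CHO cells carrying HIG-tagged alpha-DG that lacks glycosylation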
# proCasp7 act = counter-screen: procaspase-7 (human) activation; P55210; recombinant procaspase-7, Ac-DEVD-pNA absorbance 405 nm; D23A/D198A/D206A triple mutant, cannot self-cleave; scale: DMSO 0, 5 µM enzyme 100; activation, % at 8.5 µM; 330,000 tested, 0.093% active;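 active = percent activation above the screen-wide mean plus 3 SD, cut at about 25% in these data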
# Target sequence (P55210 whole entry D23A/D198A/D206A): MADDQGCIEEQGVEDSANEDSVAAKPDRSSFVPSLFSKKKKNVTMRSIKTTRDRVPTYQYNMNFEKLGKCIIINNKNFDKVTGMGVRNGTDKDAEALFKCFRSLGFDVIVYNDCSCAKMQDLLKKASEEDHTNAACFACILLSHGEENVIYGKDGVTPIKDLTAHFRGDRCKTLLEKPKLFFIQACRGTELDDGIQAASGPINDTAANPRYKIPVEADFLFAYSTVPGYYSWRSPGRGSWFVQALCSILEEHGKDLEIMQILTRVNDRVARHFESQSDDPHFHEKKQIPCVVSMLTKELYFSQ
#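 System: Uncleavable procaspase-7 mutant enzyme; Amount: 2 µM procaspase-7 mutant as dispensed; Schedule: 1 h compound preincubation, 2 h substrate cleavage, 25 °C; Measured by: 405 nm absorbance of p-nitroaniline; Evaluation: percent activation from buffer-corrected 0–120 min absorbance change; Control set: low DMSO alone, high DMSO plus 5 µM PC-7.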
# MPTP block = blocks calcium-induced mitochondrial swelling. isolated mouse mitochondria, Ca2+ swelling absorbance, 30 min. inhibition, % at 10 µM. 360,000 tested, 1.4% active. AID 602449;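 active = inhibition of 50% or more, scaled per plate between neutral and stimulator controls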;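 note: 0% = DMSO wells given calcium and 100% = 1 mM EGTA wells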
# NR3A LBD binder = modulates the human NR3A ligand-binding domain; 340,000 tested, 2.5% active; Tm shift relative to glycine control, % at 25 µM; NR3A LBD differential scanning fluorimetry, Tm shift; 0% = protein alone, 100% = glycine-bound protein;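 active = melting temperature shift of at least 10% of the positive control shift, at one fixed dose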
# proCasp3 act = activates human procaspase-3; P42574; recombinant procaspase-3 D3A, Ac-DEVD-pNA absorbance 405 nm; activation, % at 8.5 µM; 330,000 tested, 0.11% active;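 active = activation above the mean of all tested compounds plus 3 SD, cut at about 21% in these data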;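 note: 0% = DMSO alone and 100% = DMSO wells spiked with extra 5 µM PC-3 D3A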
# Target sequence (P42574 whole entry D9A/D28A/D175A): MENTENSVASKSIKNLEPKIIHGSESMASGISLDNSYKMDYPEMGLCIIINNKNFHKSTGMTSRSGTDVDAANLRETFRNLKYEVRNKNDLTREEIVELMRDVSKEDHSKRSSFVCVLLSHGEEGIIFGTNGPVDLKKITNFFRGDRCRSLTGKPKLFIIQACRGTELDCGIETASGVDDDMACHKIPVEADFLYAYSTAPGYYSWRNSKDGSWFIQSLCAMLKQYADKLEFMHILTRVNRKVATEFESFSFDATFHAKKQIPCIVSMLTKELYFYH
#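 material = Procaspase-3 D3A mutant | probe or stimulus = Ac-DEVD-pNA | compound = single dose, 8.5 µM nominal compound, 0.8% DMSO | timing = 1 h preincubation, 2 h reaction | measured by = 405 nm absorbance of p-nitroaniline, reads at 0 and 120 min | benchmarks = DMSO-only low control, 5 µM PC-3 D3A high control | repeats = singlicate, each compound tested once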
# The depositor's hits bear a star; . = not tested or not shown.
SMILES,aDG glyco act,proCasp7 act,MPTP block,NR3A LBD binder,proCasp3 act
O=c1c2ccccc2[nH]c2ccc(F)cc12,1,-8,-1,11*,-11
CC1=NN(C(N)=S)C(=O)C1N=Nc1ccc(C)c(Br)c1 (configuration not stated),0,11,4,12*,11
C(=N\n1c2ccccc2c2ccccc21)/c1ccccc1,0,4,5,-28,-5
COc1cc(/C=N/NC(=O)c2cc(-c3cccs3)nc3ccccc23)ccc1O,0,4,3,4,-3
CC(C)=CCC[C@H](C)C[C@@H]1Cc2[nH][nH]c(=O)c2[C@H](c2ccc(F)cc2)O1,0,.,-3,.,.
O=S(=O)(c1ccc(F)cc1)N1CCN(S(=O)(=O)c2cc(F)ccc2F)CC1,0,11,-1,0,1
Nc1ccc(C(=O)N/N=C\C=C\c2ccc([N+](=O)[O-])cc2)cc1,0,3,0,15*,-1
COC(=O)C1=CN(c2ccc3c(c2)OCO3)C(N)=C(C#N)C1c1ccccc1 (configuration not stated),1,.,-1,.,.
Oc1ccc(C[C@@H]2CNC(=S)N2CCc2cc(C(F)(F)F)cc(C(F)(F)F)c2)cc1,0,-3,1,34*,-3
S=C(NCCC(c1ccccc1)c1ccccc1)Nc1ccccc1Cl,0,-1,4,-3,3
CCc1ccc(/C=C2\SC(=S)N(CCCC(=O)N(CCO)c3ccccc3)C2=O)cc1,0,.,1,.,.
CC(Nc1nc(-c2ccccc2O)nc2ccccc12)c1ccccc1 (configuration not stated),0,-12,20,22*,-7
N#Cc1ccccc1NC(=O)c1ccccc1OCC(=O)Nc1ccc2c(c1)oc1ccccc12,0,-2,8,23*,1
CN(C(=O)c1ccc(NC(=O)Cc2ccc(NC(=O)C3CCN(S(=O)(=O)c4cccc([N+](=O)[O-])c4)CC3)cc2)cc1)C1CCCC1,0,.,2,10*,.
CCOC(=O)N1CCN(C(c2ccnc3ccccc23)c2nnnn2-c2ccc3c(c2)OCCO3)CC1 (configuration not stated),0,.,-1,.,.
Cc1ccc2nc(N/N=C/c3ccccc3C#N)nc(-c3ccccc3)c2c1,0,-7,1,-1,-4
O=S1(=O)c2c(F)cccc2O[C@@H](COCc2ccccc2)CN1CCc1ccc(F)cc1,0,.,-1,-2,.
COc1ccc2[nH]c(-c3ccccc3)cc2c1,0,8,0,12*,-2
Cc1ccc(C(=O)Nc2nc3ccc(S(C)(=O)=O)cc3s2)s1,0,6,3,6,-1
COc1ccc(OC)c(NC(=O)c2cc3oc4ccccc4c3cc2O)c1,0,10,12,130*,11
CC1(C)CC[C@]2(C(=O)O[C@@H]3OC(CO)[C@@H](O)[C@H](O)[C@H]3O)CC[C@]3(C)C(=CCC4[C@@]5(C)CC[C@H](O[C@@H]6OC(C(=O)O)[C@@H](O)[C@H](O)[C@H]6O)C(C)(C)C5CC[C@]43C)[C@@H]2C1 (some centres not stated),0,8,0,0,2
CS(=O)(=O)c1cccc(C(=O)Nc2ccc(-c3nc4ccccc4[nH]3)cc2)c1,0,1,-2,32*,14
FC(F)(F)C1=CC(c2ccc(Br)cc2)=NCCN1,0,-2,0,-3,-3
COc1cc(C=c2c3ccccc3n3c2cc(-c2ccccc2)[n+]3C)cc(OC)c1OC,1,.,-4,-4,.
COc1cc(Cl)c(CNC[C@H]2O[C@@H](n3cnc4c(N)ncnc43)[C@H](O)[C@@H]2O)c(Cl)c1O,0,5,0,0,5
SMILES,aDG glyco act,proCasp7 act,MPTP block,NR3A LBD binder,proCasp3 act
CC1CCc2c(sc(/N=C/c3cccnc3)c2C(N)=O)C1 (configuration not stated),0,-4,2,11*,-9
COc1ccccc1C(=O)NCC(=O)N=Nc1c(O)n(C(C)C)c2ccccc12,0,-8,0,255*,5
Cc1occc1C(=O)N/N=C/c1ccc(-c2ccccc2)cc1,0,6,-1,7,5
COC(=O)[C@@]12C[C@@H](CC(=O)NCCc3ccccc3OC)C(=O)N(CCc3ccc(OC)c(OC)c3)C1=CCC(C)(C)C2,1,.,-3,.,.
O=C(COc1ccc(/C=N/NS(=O)(=O)c2ccccc2)cc1)NCc1ccccc1,0,-1,2,-2,-7
Nc1nc(Nc2ccc(Cl)cc2)nc2ccccc12,0,7,3,39*,-2
CC(C)C(=O)Nc1ccc(N2CCN(C(=O)c3cccs3)CC2)cc1,0,-1,0,1,-4
CCOP(=O)(OCC)c1nc(-c2cccc3ccccc23)oc1NCc1ccccc1,0,20,1,0,19
Cc1cn(-c2cc(C(=O)Nc3ccc(C)c(NC(=O)C(=O)c4c[nH]c5ccccc45)c3)cc(C(F)(F)F)c2)cn1,0,3,2,12*,-16
O=C(Nc1nc2cc3c(cc2s1)OCCO3)C1=COCCO1,0,12,-1,11*,5
CCc1nc2ccc(C(=O)NCCN3CCNC3=O)cn2c1N(CCC(C)C)CCN(C)C,0,.,0,.,.
Cc1ccc(C(=O)Nc2ccc(S(=O)(=O)N3CCOCC3)cc2)cc1C,0,2,0,22*,1
NS(=O)(=O)c1cccc(Nc2nc3ccccc3nc2NS(=O)(=O)c2ccc(Cl)cc2)c1,0,3,7,28*,-2
CCOc1ccc(NC(=O)CN(C)C(=O)c2ccc(OCC(=O)N3CCOCC3)c(OC)c2)cc1OCC,0,.,-1,2,.
O=C(Cc1ccc(Br)cc1)Nc1ccccc1Sc1ccccc1,0,9,12,19*,-4
Cc1ccc(N2C(S)=C(C#N)C(=O)NC23CCCCC3)cc1,0,-16,0,0,4
O=C(CSc1nnc2ccccn12)Nc1cccc(S(=O)(=O)N2CCOCC2)c1,0,4,-1,10*,-7
CC(C)c1ccccc1NC(=O)C1CCCN(C(=O)c2ccc(Cl)cc2)C1 (configuration not stated),1,.,-1,0,.
O=C(Nc1nc2ccc(F)cc2s1)c1ccc(N2CCCC2=O)cc1,0,6,-1,11*,-1
Cc1ccc(NC(=S)NCC(C)CSc2ccc(Cl)cc2)cc1 (configuration not stated),0,-7,44,-2,7
CC(C)(C)c1ccc(C(=O)N2CCC2(C)C(=O)Nc2ccc3nc[nH]c3c2)cc1 (configuration not stated),0,.,2,.,.
Cc1cc(C(=O)OCC(=O)Nc2ccccc2[N+](=O)[O-])c2ccccc2n1,0,3,-1,8,-2
O=S(=O)(c1ccc(F)cc1F)N1CCN(CCO)CC1,0,.,2,13*,.
Cc1ccc(/C=C2/Sc3ccccc3N(CC(=O)NCC3CCCO3)C2=O)cc1 (configuration not stated),0,-10,-3,-1,-2
